Results from publication PMC10038104 (ACS infectious diseases, 2022).
In brackets after ≈: the same amount, converted by molar mass. Positions of bridges follow the written chain, without caps; N, C: chain ends. Residues, ends and D or L forms follow the SMILES beside them.

Key:
[1] = 37 °C, pure water, 72 hours, 18 μM, relative peak area by LC-MS
[2] = test system: E. asburiae DSM 17506; format: cell-based
[3] = test system: E. cloacae
[4] = molecular target: trypsin (Sus scrofa, UniProt P00761); assay: trypsin digestion; format: in vitro ADME; settings: 50 mM ammonium bicarbonate, 1:100 trypsin:peptide weight ratio, 30 minutes to 1 hour, LC-MS
trypsin, sequence (P00761 9-231): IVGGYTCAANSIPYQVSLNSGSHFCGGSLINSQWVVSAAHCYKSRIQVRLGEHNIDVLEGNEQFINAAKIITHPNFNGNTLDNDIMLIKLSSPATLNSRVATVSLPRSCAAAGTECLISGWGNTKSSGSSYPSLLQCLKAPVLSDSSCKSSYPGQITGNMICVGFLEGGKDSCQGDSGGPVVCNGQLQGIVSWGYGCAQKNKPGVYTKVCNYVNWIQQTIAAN

[5] = test system: Enterobacter cloacae ATCC 13047; format: cell-based
[6] = test system: E. mori DSM 26271; format: cell-based
[7] = molecular target: α-chymotrypsin (Bos taurus, UniProt P00766); assay: α-chymotrypsin digestion; format: in vitro ADME; settings: 100 mM Tris, 10 mM CaCl2, pH 8.0, 0.04 mg/mL α-chymotrypsin, 1 hour, 25 °C, LC-MS
[8] = test system: E. coli XL-1 Blue; assay: intracellular expression from plasmid with cloD gene removed; format: cell-based; settings: LB agar with IPTG; plasmid without cloD so that the peptide cannot be exported
[9] = test system: clinical isolates of Enterobacter; assay: spot-on-lawn assay, the other 6 clinical isolates; format: cell-based; settings: the other 6 of 12 clinical isolates (Table S4B)
Method in brief: (§1)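 Purified peptide in water, concentration set by A280. Each strain was grown overnight in LB, then subcultured in LB to mid-exponential phase (OD600 ~0.4-0.6). It was seeded at ~10^7 CFU/mL into molten M63 soft agar, overlaid on M63 agar and dried. Peptide was spotted at various concentrations and dried. After overnight incubation, zones of inhibition were scored; the last visible spot was taken as MIC.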

[10] = test system: E. amnigenus; settings: 16 h
[11] = test system: Salmonella enterica serovar Newport; assay: spot-on-lawn assay in M63 agar; format: cell-based; settings: purified peptide dissolved in water
Method in brief: as §1

[12] = test system: Enterobacter hormaechei ATCC 700323; assay: spot-on-lawn assay in M63 agar; format: cell-based; settings: purified peptide dissolved in water
Method in brief: as §1

[13] = test system: Enterobacter kobei BAA-260; assay: spot-on-lawn assay in M63 agar; format: cell-based; settings: purified peptide dissolved in water
Method in brief: as §1

[14] = test system: E. coli MG1655; assay: spot-on-lawn assay in M63 agar; format: cell-based; settings: purified peptide dissolved in water
Method in brief: as §1

[15] = test system: E. nimipressuralis DSM 18955; format: cell-based
[16] = test system: Klebsiella aerogenes ATCC 13048; assay: spot-on-lawn assay in M63 agar; format: cell-based; settings: purified peptide dissolved in water
Method in brief: as §1

[17] = test system: B. subtilis 168; assay: spot-on-lawn assay in M63 agar; format: cell-based; settings: purified peptide dissolved in water
Method in brief: as §1

[18] = molecular target: thermolysin (Bacillus thermoproteolyticus, UniProt P00800); assay: thermolysin digestion; format: in vitro ADME; settings: 50 mM Tris, 0.5 mM CaCl2, pH 8.0, 0.04 mg/mL thermolysin, 1 hour, 30 °C, LC-MS
thermolysin, sequence (P00800 233-548): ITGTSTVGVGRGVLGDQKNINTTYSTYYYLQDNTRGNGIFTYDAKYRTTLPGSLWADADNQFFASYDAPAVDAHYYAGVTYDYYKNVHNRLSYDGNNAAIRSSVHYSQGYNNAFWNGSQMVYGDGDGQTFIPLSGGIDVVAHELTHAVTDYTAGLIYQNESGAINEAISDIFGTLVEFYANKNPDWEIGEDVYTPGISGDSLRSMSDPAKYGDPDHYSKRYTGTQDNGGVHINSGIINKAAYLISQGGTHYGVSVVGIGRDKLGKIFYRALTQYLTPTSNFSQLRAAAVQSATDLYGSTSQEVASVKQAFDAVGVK

[19] = test system: carboxypeptidase B and carboxypeptidase Y; assay: carboxypeptidase treatment; settings: 20 °C, 16 hours, 50 mM sodium acetate pH 6.0, LC-MS
[20] = test system: elastase; assay: elastase digestion; format: in vitro ADME; settings: 50 mM Tris pH 9.0, 0.04 mg/mL elastase, 1 hour, 25 °C, LC-MS

Structure (SMILES): CC[C@H](C)[C@@H]1NC(=O)[C@H](CCCNC(=N)N)NC(=O)[C@H](CC(=O)O)NC(=O)[C@H](C(C)C)NC(=O)[C@H](CO)NC(=O)[C@H](Cc2c[nH]cn2)NC(=O)CNC(=O)CC[C@@H](C(=O)N[C@@H](Cc2ccc(O)cc2)C(=O)N[C@@H](Cc2ccccc2)C(=O)NCC(=O)N2CCC[C@H]2C(=O)N2CCC[C@H]2C(=O)NCC(=O)N[C@@H](CC(C)C)C(=O)N2CCC[C@H]2C(=O)NCC(=O)N2CCC[C@H]2C(=O)N[C@H](C(=O)N[C@@H](CC(C)C)C(=O)N[C@@H](Cc2ccccc2)C(=O)N[C@@H](Cc2ccc(O)cc2)C(=O)N[C@@H](CO)C(=O)O)C(C)C)NC(=O)[C@@H]2CCCN2C1=O [cloacaenodin] (GHSVDRIPEYFGPPGLPGPVLFYS-OH; lactam N-9; C-terminus assumed)
- fraction remaining threaded [1]: ~ 83%
- MIC in M63 media (agar) [2]: 3.8 µM (≈ 9.82 µg/mL)
- MIC in M63 media (liquid) ([3]; 16 h): 0.94 µM (≈ 2.43 µg/mL)
- cell morphology under the microscope ([3]; E. cloacae cells treated with sub-MIC values, broth microdilution cultures): exhibited a degree of filamentation
- susceptibility to proteolysis by trypsin [4]: remained resistant to proteolysis
- MIC in M63 media (agar) [5]: 7.5 µM (≈ 19.4 µg/mL)
- MIC in M63 media (agar) [6]: 1.9 µM (≈ 4.91 µg/mL)
- susceptibility to proteolysis by chymotrypsin [7]: remained resistant to proteolysis
- E. coli growth upon IPTG-induced intracellular expression without cloD [8]: colonies did not appear
- antimicrobial activity [9]: weak or no activity
- MIC in M63 media (liquid) [10]: 0.23 µM (≈ 0.594 µg/mL)
- antimicrobial activity (zones of inhibition) [11]: no observed activity
- antimicrobial activity (zones of inhibition) [12]: no observed activity
- antimicrobial activity (zones of inhibition) [13]: no observed activity
- antimicrobial activity (zones of inhibition) [14]: no observed activity
- MIC in M63 media (agar) [15]: 1.9 µM (≈ 4.91 µg/mL)
- antimicrobial activity (zones of inhibition) [16]: no observed activity
- antimicrobial activity (zones of inhibition) [17]: no observed activity
- susceptibility to proteolysis by thermolysin [18]: remained resistant to proteolysis
- susceptibility to C-terminal proteolysis by carboxypeptidase [19]: resistant to C-terminal proteolysis
- susceptibility to proteolysis by elastase [20]: remained resistant to proteolysis
